From BindingDB's records for doi:10.1021/acs.jmedchem.0c01126 (The University of Tokyo, 2020) come the findings set out here.

A word on the pEC50: it is −log10 of the EC50, conventionally taken in molar units.

Molecules are shown by their SMILES. pEC50: −log10 of the molar value.

Sequence of Probable G-protein coupled receptor 34 (Q9R1K6 whole entry, the tested form may be a part): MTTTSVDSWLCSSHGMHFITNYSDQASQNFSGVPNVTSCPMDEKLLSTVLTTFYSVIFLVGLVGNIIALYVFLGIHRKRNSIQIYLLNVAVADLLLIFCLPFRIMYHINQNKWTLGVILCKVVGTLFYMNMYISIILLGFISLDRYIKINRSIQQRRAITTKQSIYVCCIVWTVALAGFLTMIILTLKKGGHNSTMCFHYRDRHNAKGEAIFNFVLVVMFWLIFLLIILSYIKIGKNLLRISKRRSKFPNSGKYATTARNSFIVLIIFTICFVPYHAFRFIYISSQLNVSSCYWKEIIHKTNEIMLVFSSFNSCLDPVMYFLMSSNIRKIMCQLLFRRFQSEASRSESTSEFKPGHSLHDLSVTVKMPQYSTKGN

One assay concerns the target Probable G-protein coupled receptor 34 (Mus musculus, UniProt Q9R1K6). As to the kind of experiment: Agonist activity at mouse GPR34 expressed in HEK293 cells co-transfected with AP-TGFalpha/Galphaq/i1 assessed as induction of ectodomain shedding of membrane bound AP-TGFalpha after 1 hr by p-NPP substrate based microplate reader analysis. The method in brief: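 HEK293 cells transiently transfected with AP-TGFα, chimeric Gα and mouse GPR34 vectors, then treated with compound. Empty-vector cells (AP-TGFα plus chimeric Gα) served as background. Receptor-specific AP-TGFα release was taken after subtracting that background, and concentration-response curves gave EC50 and Emax. Mean and SEM of 3−8 independent experiments.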
With `CCCCCCCC/C=C\CCCCCCCC(=O)OCCOP(=O)(O)OC[C@H](N)C(=O)O`, the pEC50 is less than 5.50. The same measure, in the same setting: as for `CCCCCCCC/C=C\CCCCCCCC(=O)O[C@@H](C)COP(=O)(O)OC[C@H](N)C(=O)O`, the figure is less than 5.50. Same read-out and setting: in the case of `CCCCCCCCCCCOc1ccccc1CCC(=O)O[C@H]1CCOC[C@H]1OP(=O)(O)OC[C@H](N)C(=O)O` it was less than 5.50; in that of `CCCCCCCCCCCOc1ccccc1CCC(=O)O[C@H]1COCC[C@@H]1OP(=O)(O)OC[C@H](N)C(=O)O`, less than 5.50.

In another assay the target is Putative P2Y purinoceptor 10 (Mus musculus, UniProt Q8BFU7). The assay can be described thus: Agonist activity at mouse P2Y10 expressed in HEK293 cells co-transfected with AP-TGFalpha/Galphaq/i1 assessed as induction of ectodomain shedding of membrane bound AP-TGFalpha after 1 hr by p-NPP substrate based microplate reader analysis. The method in brief: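 Run the same way as the GPR34 shedding assay, but with a mouse P2Y10 expression vector in HEK293 cells alongside AP-TGFα and chimeric Gα. Receptor-specific AP-TGFα release was found by subtracting the empty-vector background. EC50 and Emax came from concentration-response curves. Mean and SEM of 3−8 independent experiments.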
Sequence of Putative P2Y purinoceptor 10 (Q8BFU7 whole entry, the tested form may be a part): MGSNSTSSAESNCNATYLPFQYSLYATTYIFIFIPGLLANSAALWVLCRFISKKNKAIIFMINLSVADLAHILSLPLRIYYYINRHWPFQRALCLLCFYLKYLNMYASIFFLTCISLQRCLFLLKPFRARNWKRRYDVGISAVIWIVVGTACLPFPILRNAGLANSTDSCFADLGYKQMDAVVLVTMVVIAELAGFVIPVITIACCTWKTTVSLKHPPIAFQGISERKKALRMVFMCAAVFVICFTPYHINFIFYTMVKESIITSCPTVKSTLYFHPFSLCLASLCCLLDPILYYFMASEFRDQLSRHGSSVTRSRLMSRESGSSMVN
As for `CCCCCCCC/C=C\CCCCCCCC(=O)OC[C@@H](COC)OP(=O)(O)OC[C@H](N)C(=O)O`, the pEC50 was less than 5.50. On the same count and under the same terms, in the case of `CCCCCCCC/C=C\CCCCCCCC(=O)OC[C@H](COC)OP(=O)(O)OC[C@H](N)C(=O)O` it was less than 5.50; in that of `CCCCCCCC/C=C\CCCCCCCC(=O)OC[C@@H](COCC)OP(=O)(O)OC[C@H](N)C(=O)O`, less than 5.50. The same measure, in the same setting: as for `CCCCCCCC/C=C\CCCCCCCC(=O)OC[C@@H](COCCC)OP(=O)(O)OC[C@H](N)C(=O)O`, the figure is less than 5.50; as for `COC[C@H](COC(=O)CCc1ccccc1OCc1cccc(Oc2ccccc2)c1)OP(=O)(O)OC[C@H](N)C(=O)O`, less than 5.50. As for `CCOC[C@H](COC(=O)CCc1ccccc1OCc1cccc(Oc2ccccc2)c1)OP(=O)(O)OC[C@H](N)C(=O)O`, the negative-log EC50 (pEC50) is less than 5.50.

In a further assay the target is G protein-coupled receptor 34a (Danio rerio, UniProt Q6XCC7). The assay can be described thus: Agonist activity at zebrafish GPR34 type a expressed in HEK293 cells co-transfected with AP-TGFalpha/Galphaq/i1 assessed as induction of ectodomain shedding of membrane bound AP-TGFalpha after 1 hr by p-NPP substrate based microplate reader analysis.
Sequence of G protein-coupled receptor 34a (Q6XCC7 1-389): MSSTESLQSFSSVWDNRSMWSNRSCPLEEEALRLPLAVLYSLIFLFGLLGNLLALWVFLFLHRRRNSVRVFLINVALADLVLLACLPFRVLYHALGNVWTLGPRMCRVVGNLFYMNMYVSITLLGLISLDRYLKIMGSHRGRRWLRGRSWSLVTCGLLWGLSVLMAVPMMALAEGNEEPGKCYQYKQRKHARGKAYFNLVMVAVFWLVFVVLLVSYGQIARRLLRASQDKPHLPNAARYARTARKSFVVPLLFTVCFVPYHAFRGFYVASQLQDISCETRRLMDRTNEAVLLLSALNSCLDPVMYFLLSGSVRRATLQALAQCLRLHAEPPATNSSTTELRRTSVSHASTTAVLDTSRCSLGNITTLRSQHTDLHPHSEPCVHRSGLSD
In the case of `CCOC[C@H](COC(=O)CCc1ccccc1OCc1cccc(Oc2ccccc2)c1)OP(=O)(O)OC[C@H](N)C(=O)O`, the negative logarithm of the EC50 (pEC50) was less than 5.50.
